Assay results reported in PMC4981499 (Nature, 2014).
In brackets after ≈: the same amount, converted by molar mass.

Legend:
K. pneumoniae N11-2218 = assay: MIC; type: cell-based; settings: meropenem alone; K. pneumoniae N11-2218 (CRE)
How it was run: (§1)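 Checkerboard microdilution with 8 concentrations each of meropenem and test compound in serial ½ dilutions, run in duplicate, and the mean was used. MIC was the lowest concentration with no growth. Each FIC was the concentration in the presence of the co-compound in a no-growth well divided by that compound's MIC; the FIC index is the sum of the two FICs.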

[1] = test system: NDM-1-positive K. pneumoniae N11-2218; assay: Mouse systemic infection, organ bacterial load; type: in vivo, CD1 mice; settings: s.c., spleen burden 48 h after infection
How it was run: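 Female CD1 mice, 7–9 weeks, infected i.p. with 2×10⁶ cfu K. pneumoniae N11-2218. Treated s.c. 30 minutes post infection with test compound, meropenem, their combination, or PBS. Euthanized at 48 h; spleen and liver were homogenized in PBS, serially diluted and plated on Brilliant Green agar for cfu counts.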

[2] = test system: NDM-1-positive K. pneumoniae N11-2218; assay: Mouse lethal systemic infection, survival; type: in vivo, CD1 mice; settings: meropenem (10 mg/kg) alone or AMA (30 mg/kg) alone, single s.c. dose
How it was run: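 Female CD1 mice, 7–9 weeks, randomized 5 per cage. Infected i.p. with 5×10⁷ cfu K. pneumoniae N11-2218. A single s.c. dose was given 30 minutes post infection: meropenem 10 mg/kg, test compound 30 mg/kg, their combination, or PBS. Mice were monitored for endpoint until day 4. Preparation, infection and processing were done by two independent investigators for blinding.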

E. coli BW25113 = assay: MIC; type: cell-based; settings: Escherichia coli
How it was run: as §1

C[C@@H](O)[C@H]1C(=O)N2C(C(=O)O)=C(S[C@@H]3CN[C@H](C(=O)N(C)C)C3)[C@H](C)[C@H]12 [meropenem]
MIC (K. pneumoniae N11-2218): 32 µg/mL (≈ 83.4 µM)
Response of infection to meropenem monotherapy [1]: resistant to meropenem monotherapy at doses below 50 mg/kg
Prevention of lethal infection by monotherapy [2]: unable to prevent lethal infection
MIC (E. coli BW25113): 0.008 to 0.016 µg/mL (≈ 0.0209 to 0.0417 µM)
